# An excerpt weighted towards active compounds, which were near 2.7% of everything screened.
# PG9 Ab binder – small molecules binding HIV-1 gp120 antibody PG9. TR-FRET gp120-PG9 antibody binding. inhibition, % at 6.7 µM. AID 624416. 360,000 compounds, 0.43% hits; in the data active = inhibition above about 8.5%
# NR2E3 ag-1 – agonists of human NR2E3 nuclear receptor | Q9Y5X4 | CHO-S Gal4-NCOR/VP16-NR2E3 two-hybrid, luciferase | inhibition of corepressor binding, % at 3.98 µM | 360,000 compounds, 0.35% hits | AID 602229;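 active = inhibition above the mean of all tested compounds plus 3 SD, cut at about 70% in these data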;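 note: 0% = DMSO with NR2E3 transfected cells and 100% = cells lacking NR2E3 construct; higher means lower luciferase signal from less NR2E3 corepressor binding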
# Target sequence (Q9Y5X4 whole entry, looked up, the tested form may be a part): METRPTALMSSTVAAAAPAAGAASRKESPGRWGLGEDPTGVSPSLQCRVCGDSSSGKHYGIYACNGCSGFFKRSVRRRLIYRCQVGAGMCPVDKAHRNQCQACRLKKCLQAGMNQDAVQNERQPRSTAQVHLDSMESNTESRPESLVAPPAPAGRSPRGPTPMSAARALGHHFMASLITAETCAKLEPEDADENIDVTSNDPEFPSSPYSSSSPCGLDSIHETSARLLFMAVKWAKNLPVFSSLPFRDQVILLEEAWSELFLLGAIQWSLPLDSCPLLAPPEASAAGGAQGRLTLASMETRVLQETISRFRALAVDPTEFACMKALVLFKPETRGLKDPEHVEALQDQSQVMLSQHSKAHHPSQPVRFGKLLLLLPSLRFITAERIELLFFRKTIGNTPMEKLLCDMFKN
# NR1D1 modulator – modulators of human Rev-erb alpha DNA binding | Rev-erbα–FITC-DNA binding, fluorescence polarization, 90 min | activity, % at 10 µM | AID 1259318 | P20393 | 370,000 compounds, 0.79% hits;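 active = activity above about 14%, limit read from the data; passing the limit was not always enough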;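 note: 0% = DMSO wells with 35 nM protein and 100% = DMSO wells with 750 nM protein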
# MC4R ag barr – human MC4R agonism via beta-arrestin; AID 540308; activation, % at 8.9 µM; 360,000 compounds, 0.98% hits; P32245; U2OS MC4R beta-arrestin complementation, luminescence; percent of melanotan II response, DMSO zero;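 active = activation above a per-plate cutoff, the mean activation of sample wells on that plate plus 3 SD, cut at about 8% in these data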
# Target sequence (P32245 whole entry, looked up): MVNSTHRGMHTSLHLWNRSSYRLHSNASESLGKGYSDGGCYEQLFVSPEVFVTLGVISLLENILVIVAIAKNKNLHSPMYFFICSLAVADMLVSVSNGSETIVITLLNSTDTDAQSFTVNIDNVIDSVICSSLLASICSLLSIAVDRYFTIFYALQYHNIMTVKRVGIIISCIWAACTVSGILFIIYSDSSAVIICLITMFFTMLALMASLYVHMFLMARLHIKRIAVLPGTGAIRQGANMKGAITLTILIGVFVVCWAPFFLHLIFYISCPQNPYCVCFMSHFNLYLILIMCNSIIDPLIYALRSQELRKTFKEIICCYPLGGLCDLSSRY
# MC4R antagonist – blocks human MC4R cAMP signaling. 360,000 compounds, 0.48% hits. AID 540295. inhibition, % at 6.5 µM. MC4R-expressing cells, MTII-stimulated cAMP, LANCE TR-FRET. P32245;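 active = inhibition above its plate's cutoff, the mean of tested wells on that plate plus 3 SD, cut at about 29% in these data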;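 note: 0% = Melanotan II alone and 100% = Melanotan II plus saturating MCL0020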
#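 System: U2OS-MC4R stable cell line; Technique: Eu-cAMP/anti-cAMP TR-FRET, emission 671 nm; Repeats: single well per compound; Also added: Melanotan II; Dosing: one concentration, 6.5 µM nominal; Schedule: 30-min compound, 1-h challenge, 1-h detection, room temperature.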
# NR2E3 ag-2 – NR2E3 (human) agonism. Q9Y5X4. GST-NR2E3/biotin-RetCOR TR-FRET, 1536-well. inhibition of corepressor binding, % at 4.78 µM. 320,000 compounds, 0.12% hits. AID 2300;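 active = percent inhibition above the cutoff of mean plus 3 SD of all tested compounds, set per screening campaign, cut at about 20% in these data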;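 note: 0% = DMSO wells and 100% = biotin wells as full block of FRET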
#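 Material – GST-tagged NR2E3 plus biotinylated RetCOR corepressor · Quantity – NR2E3 fusion 1.35 nM · Times – 5 h incubation at 4 °C · Medium – pH 7.5 Tris-based buffer · Technique – TR-FRET, Eu(K)-anti-GST donor, streptavidin-D2 acceptor, ex 340, em 617/671 nm · Benchmarks – high control biotin, low control 0.6% DMSO · Format – 1536-well plates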
# MC4R barr conf – human MC4R beta-arrestin agonism confirmation; shares compounds with MC4R ag barr; U2OS MC4R beta-arrestin recruitment, luminescence; scaled DMSO 0%, Melanotan II 100%; activation, % at 8.9 µM; 2,400 compounds, 31% hits;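 active = mean activation across replicates above the hit cutoff set in the earlier primary screen, cut at about 8% in these data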
# MOR-DOR barr ag – activates mu-delta opioid heterodimer, MC4R agonist counter-screen; shares compounds with MC4R ag barr; U2OS PathHunter beta-arrestin, beta-gal luminescence; percent of deltorphin B response, DMSO zero; activation, % at 9.2 µM; 2,400 compounds, 5.8% hits;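 active = mean activation across replicates exceeds the hit threshold derived in the earlier primary screen, cut at about 18% in these data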;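 note: 100% = deltorphin B at 0.9 µM final and 0% = DMSO alone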
# An asterisk follows results filed as active; . = no result shown.
SMILES,PG9 Ab binder,NR2E3 ag-1,NR1D1 modulator,MC4R ag barr,MC4R antagonist,NR2E3 ag-2,MC4R barr conf,MOR-DOR barr ag
Cc1ccc(C)c(OCc2ccc(C(=O)Nc3ccc([N+](=O)[O-])cn3)o2)c1,0.4,-21.5,2.3,15.8*,3.9,0.5,-0.8,4.5
COc1ccc(CNc2ncnc3cc(Cl)ccc23)cc1OC,-0.9,18.8,-5.3,-0.5,0.5,.,.,.
COc1ccc(S(=O)(=O)Nc2ccc3c(c2)[C@H]2C[C@H](CC(=O)NCC4CC4)O[C@@H](CO)[C@H]2O3)cc1,0.1,-35.8,-8.6,-0.5,1.1,.,.,.
O=C(NCc1ccccc1)C1c2ccccc2OCC(=O)N1CCc1ccccc1 (centres undefined),-2.3,-8.9,-6.1,.,.,.,.,.
COc1cc(OC)c(NC(=O)c2c(-c3ccccc3)noc2C)cc1Cl,-3.2,20.3,-3.8,24.6*,7.7,-1.0,5.5,6.1
Clc1ccc(-c2csc(N/N=C\c3cccnc3)n2)cc1,-2.6,-25.4,0.5,11.3*,17.2,0.8,-0.3,5.4
O=C(NC(=S)Nc1ccccc1)c1cncc(C#Cc2ccccc2)c1,1.6,-7.5,3.3,13.9*,-0.5,-1.7,0.4,1.6
C/C(=C\c1ccco1)C1C(C#N)=C(N)Oc2n[nH]c(-c3ccccc3)c21 (centres undefined),0.4,-8.2,-0.8,-1.9,-4.5,3.5,.,.
O=C(CSc1nc(CCC2CCCC2)nc2ccccc12)NCc1ccc2c(c1)OCO2,1.2,-11.0,7.3,19.6*,24.8,6.1,2.6,5.9
O=C(c1ccc(Cn2cc([N+](=O)[O-])cn2)o1)N1N=C(C(F)F)CC1(O)C(F)F (centres undefined),.,9.0,-0.9,-0.6,5.8,4.0,.,.
Cc1ccc(NC(=O)CSc2nnc(C3COc4ccccc4O3)o2)c(Cl)c1 (centres undefined),0.1,-6.0,-2.8,-2.6,1.2,-1.2,.,.
COc1ccc(NC(=O)Cc2ccc(Cl)c(Cl)c2)cn1,0.9,2.5,-3.1,1.2,2.9,-2.4,.,.
CN(C)CCCC(=O)c1ccc2c(c1)OCO2,-1.3,-0.4,0.9,-1.7,3.3,0.5,.,.
Cc1cc2c(cc1S(=O)(=O)CCC(=O)N1CC(C)CC(C)C1)OCC(=O)N2 (centres undefined),2.8,2.4,-4.1,-0.6,-21.0,2.0,.,.
COc1ccc(Cl)cc1NC(=O)c1c(-c2ccccc2)noc1C,-0.2,-13.5,-0.8,27.5*,-0.6,0.7,-0.1,3.5
CNC(C)C#Cc1ccc2c(=O)c3c(OC)cccc3oc2c1 (centres undefined),.,.,.,.,.,1.9,.,.
C=CCn1c(SCC(=O)Nc2ccc(OC)cc2)nc2ccccc2c1=O,-0.2,-15.2,-2.0,14.9*,1.6,3.0,-1.5,1.2
S=C(NCc1cccnc1)Nc1cccc2ccccc12,-0.6,-4.0,1.9,-2.0,18.5,3.7,.,.
C=CCN1C(=O)C2(NNc3ccccc3O2)c2ccccc21 (centres undefined),0.3,0.8,2.8,9.8*,2.1,3.1,10.2*,4.6
CC(C)C[C@H](N)c1nnc(SCC(=O)Nc2ccc(Br)cc2)o1,0.7,0.7,-8.5,-0.6,-1.1,0.6,.,.
C/C(=N\NC(=O)COc1cccc2ccccc12)c1cccs1,-1.5,-19.0,2.3,16.6*,0.3,1.9,16.6*,5.8
COc1ccc(CNS(=O)(=O)c2ccc(-n3cccn3)cc2)cc1,0.0,0.4,10.1,0.2,11.6,2.3,.,.
N#Cc1ccccc1NC(=O)CSc1n[nH]c(-c2ccco2)n1,-0.4,-0.2,-3.3,-2.3,6.2,5.0,.,.
CCc1ccc(C(O)c2ncc(-c3ccc4ccccc4c3)[nH]2)cc1 (centres undefined),-0.4,-23.3,6.5,17.3*,9.6,.,6.8,8.5
CCOc1ccc(Cn2c3ccc(OC)cc3c3nc4ccccc4nc32)cc1,-1.0,-16.9,-20.2,29.6*,-2.3,2.8,37.6*,14.7
SMILES,PG9 Ab binder,NR2E3 ag-1,NR1D1 modulator,MC4R ag barr,MC4R antagonist,NR2E3 ag-2,MC4R barr conf,MOR-DOR barr ag
CCc1ccc(C(O)c2ncc(-c3cccc(C(F)(F)F)c3)[nH]2)cc1 (centres undefined),0.5,8.1,9.2,12.8*,7.7,.,10.5*,9.1
Cc1ccc(-c2ccc(/C=N\NC(=O)C3C(=O)NCC3c3ccccc3)o2)cc1Cl (centres undefined),-1.8,-31.1,0.2,12.5*,2.3,0.7,4.9,2.1
CCC(CC)C(=O)c1c[nH]c(C(=O)NCc2cccs2)c1,-0.7,-15.6,1.3,-2.4,6.0,1.0,.,.
COC(=O)CC1C(=O)NCCN1C(=S)Nc1ccccc1 (centres undefined),0.0,-3.4,-4.3,-2.6,7.3,0.4,.,.
O=C(Cc1c(O)c2ccccc2oc1=O)c1ccc(F)cc1,0.0,-51.6,-5.7,10.9*,6.5,3.9,1.1,3.1
Nc1ccc(-n2c(N)c(C(=O)NCc3ccc4c(c3)OCO4)c3nc4ccccc4nc32)cc1,-3.0,9.2,-1.3,12.7*,5.8,-0.3,0.9,3.8
O=C(/C=C/c1ccc(OC(F)F)cc1)OCC(=O)N1CCc2ccccc21,1.1,-11.5,-1.8,13.2*,2.9,3.6,2.0,6.3
Cc1nc(NC(=O)/C=C/c2ccccc2)sc1C(=O)Nc1cccc(Cl)c1,-2.8,-21.8,-4.4,11.6*,0.3,0.6,6.7,3.0
CCn1c(O)c(/C=N/N=C/c2ccc(OC)cc2)c2cc(C3=NNC(=O)CC3)ccc21,-1.2,-21.4,-0.2,17.8*,12.9,-3.2,7.3,7.1
Fc1ccccc1/C=N/Nc1nc2ccccc2o1,-0.1,-134.1,-4.4,13.0*,-1.3,2.8,-0.5,5.3
COc1ccc(C[C@H]2CN3C(=NC[C@H]3Cc3ccccc3)N2CCNC(=O)c2ccc(C)c(Br)c2)cc1,.,35.9,.,16.0*,9.3,-1.8,22.2*,26.9*
COc1ccccc1NC(=O)c1ccc(NC(=O)CNC(=O)c2ccc(OC)c(OC)c2)cc1,-1.2,-4.5,2.8,-1.8,9.7,-0.9,.,.
C[C@H](CO)N1C[C@H](C)[C@@H](CN(C)S(=O)(=O)c2ccc(F)cc2)Oc2c(NC(=O)CCC(F)(F)F)cccc2C1=O,-0.1,-8.4,1.7,-1.1,3.7,.,.,.
Cc1cc(C)cc(NC(=O)c2cccc(NC3=NC4CS(=O)(=O)CC4S3)c2)c1 (centres undefined),-2.1,-11.8,0.0,1.4,-0.3,0.1,.,.
CN1CCC2(CC1)N=C(c1ccc(F)cc1)C(=S)N2C(=O)c1ccc(C(C)(C)C)cc1,-2.1,8.9,-0.8,10.9*,13.2,-1.0,5.1,17.6

# Screening data (PubChem BioAssay)
